Source: PubChem (Broad Institute)
PGC1a Ac signal – compounds raising PGC1a acetylation signal, primary screen, PGC1a modulator project, cell-based, U2OS, AlphaScreen, signal-increasing mode | activation, % at 15.6 µM | overnight | actives 0.21% (n = 350,000);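 active = every replicate reaching activation of at least 50%, whatever the mean replicate activation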;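 note: hits raise the AlphaScreen acetylation signal above neutral controls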
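System: flag-PGC1a/GCN5 U2OS cells / Input: 7000 cells/well / Compound: single test concentration per compound / Incubation: overnight compound treatment, 37 °C / Technique: AlphaScreen on lysates with anti-acetyl-lysine antibody, acceptor and donor beads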
Numbers stand for hits; 0 = inactive. Only a sample is shown.

SMILES	PGC1a Ac signal
N=c1sccn1CC(=O)Nc1ccccc1Sc1ccccc1	0
O=c1oc(-c2ccccc2)cc(Cl)c1Cl	115
Cc1[nH]c2ccccc2c1/C=N/Nc1nc2ccccc2[nH]1	79.5
Cc1nn(-c2ccccc2)c(Cl)c1C(=O)N1CCN(c2ncnc3c2cnn3-c2ccccc2)CC1	0
C=CCOC(=O)C1=C(C)NC(SCC)=C(C#N)C1c1ccc(Cl)cc1 (stereo not drawn)	0
COc1cccc2c1C(=O)c1c(O)c3c(c(O)c1C2=O)CC(O)(C(C)=O)CC3OC1CC(N(C)C)C(O)C(C)O1 (stereo not drawn)	0
CN(C)c1ccc(C(=O)NC2(N3CCC3=O)CCCC2)cc1	0
O=C(c1ccccc1)C1OC1C(=O)c1ccccc1 (stereo not drawn)	77
CCn1c(SCC(=O)Nc2ccc(OC)c(OC)c2)nnc1-c1cccs1	0
Fc1ccc(CN(Cc2ccccc2)C(c2cccs2)c2nnnn2C2CCCCC2)cc1 (stereo not drawn)	0
NCc1cccc(-n2cccn2)c1	0
CCN(CCNc1ccc(Cl)cc1[N+](=O)[O-])C(=O)c1cc([N+](=O)[O-])c(N(C)C)cc1OC	0
CC(C)(C)OC(=O)NCCc1nnc(SCc2ccc(Cl)cc2)o1	0
CCN(CC)Cc1c(O)ccc2c([N+](=O)[O-])c(C)n(-c3ccc(OC)cc3)c12	0
CC(C)(C)OC(=O)N1CCCC(C(=O)Nc2cccc(C(=O)NCc3ccccc3)c2)C1 (stereo not drawn)	64.4
O=C1CN(C(=O)COC(=O)/C=C/c2ccco2)c2ccccc2N1	0
Cc1ccccc1CSc1nnc(-c2ccco2)n1Cc1ccco1	0
COc1ccc(C(CC(=O)Nc2ccccn2)N2Cc3ccccc3C2=O)cc1 (stereo not drawn)	0
CC1CN(c2oc(-c3cccs3)nc2C#N)CC(C)O1 (stereo not drawn)	0
COCC(=O)NCc1nc2ccccc2n1Cc1ccccc1F	0
O=C(Nc1ccc(OC(=O)c2ccccc2)c(-c2nc3ccccc3s2)c1)c1ccccc1	105.7
C(=N\Nc1nc2ccccc2[nH]1)/c1ccc2ncccc2c1	0
COc1ccc(Oc2c(Cl)cnn(-c3ccc(F)cc3)c2=O)cc1	81
C#CC(=O)N(c1cccc(OC)c1)C(C(=O)NC1CCCC1)c1cccs1 (stereo not drawn)	0
Cc1c(NC(=O)c2ccccc2NS(=O)(=O)c2ccc(Br)cc2)c(=O)n(-c2ccccc2)n1C	0
SMILES	PGC1a Ac signal
O=C(NCc1ccco1)c1scc2c1OCCO2	0
CCOC(=O)CC(S(=O)(=O)c1ccccc1)S(=O)(=O)c1ccccc1	96
Cn1c(Cl)cnc1C1CC(=O)c2cc(Cl)ccc2O1 (stereo not drawn)	71
O=C(c1ccc([N+](=O)[O-])s1)N1CCc2ccccc2C1	0
CO[C@H]1CN(C)C(=O)c2cc(NC(C)=O)ccc2OC[C@@H](C)N(CC2CCCCC2)C[C@@H]1C	0
Cc1cc(C)c(S(=O)(=O)Nc2ccccc2-c2ccccc2)c(C)c1	79
COc1ccc(C(=O)C(CN2CCOCC2)c2ccccc2)cc1F (stereo not drawn)	0
Cc1ccc2[nH]c3ccccc3c(=O)c2c1	68
N#Cc1cccc(-c2ccc([C@@H]3[C@@H]4CN(S(=O)(=O)c5ccc(-c6ccccc6)cc5)C[C@H]3N4)cc2)c1	0
CN(c1cc2c(c3c1ccn3C)C1CCC2C1)C1CCCCC1 (stereo not drawn)	0
Cn1c(=O)c2c(ncn2CC(=O)O)n(C)c1=O	0
O=C(C[C@@H]1CC[C@@H]2[C@H](COC[C@@H](O)CN2S(=O)(=O)c2ccc(Cl)cc2)O1)N[C@@H]1CCN(Cc2ccccc2)C1	0
Cn1cccc1CC(=O)N/N=C/c1cc([N+](=O)[O-])ccc1Cl	0
CCN(CC)CCOc1ccc(/C(=C(\Cl)c2ccccc2)c2ccccc2)cc1	79.9
O=C(CCC1CCCCC1)NCc1cccs1	0
O=C(OCc1nc2ccsc2c(=O)[nH]1)c1cccc(S(=O)(=O)N2CCOCC2)c1	0
COc1ccc(C2CCc3cc4c(cc3C2=NOC(C)=O)OCO4)cc1OC (stereo not drawn)	56.2
Cc1ccc(NC(=S)c2ccncc2)c(C)c1	164
Nc1ncnc(NCc2ccc(F)cc2)c1[N+](=O)[O-]	0
O=C(Cn1ncc(Cl)c(Cl)c1=O)N1CCN(S(=O)(=O)c2ccc3ccccc3c2)CC1	0
O=C(Nc1cccc(NC(=O)c2cccs2)c1)c1ccc([N+](=O)[O-])o1	93.5
CCC(=O)Nc1nnc(SCCOC)s1	0
O=C(Cc1ccccc1)N1CCN(c2ccc([N+](=O)[O-])cc2)CC1	118
Cc1ccc(-n2c(O)c(C=NC3CCS(=O)(=O)C3)c3ccccc3c2=O)c(C)c1 (stereo not drawn)	0
CO[C@H]1CN(C)C(=O)c2cc(NS(=O)(=O)c3cn(C)cn3)ccc2OC[C@@H](C)NC[C@H]1C	0
SMILES	PGC1a Ac signal
O=C1C=CC2(C=C1)O[C@H](Cc1ccccc1)[C@@H](Cc1ccccc1)O2	0
CCCOc1cccc(C(=O)Nc2cc(NC(=O)c3ccco3)ccc2OC)c1	61
COc1ccc(Nc2ccnc3ccccc23)cc1	0
O=C1C(Cl)=C(Nc2ccc3cn[nH]c3c2)C(=O)c2ccccc21	0
OC[C@H]1[C@H](c2ccc(C#CC3CCCC3)cc2)[C@@H]2CN(CCC(F)(F)F)CCCCN12	65
CC1=Nc2ccccc2N=C(NC(=O)CN2CCN(c3ccccc3)CC2)C1c1ccccc1 (stereo not drawn)	0
CCN1CCN(C(=O)c2c(-c3c(F)cccc3Cl)noc2C)CC1	71
CCN(CC)CC#CCOC(c1ccccc1)c1ccccc1	0
O=C(C[C@@H]1CC[C@@H](NC(=O)C2CCC2)[C@H](CO)O1)NCC1CC1	0
Cc1nonc1NC(=O)CSc1nc(C2CCCCC2)nc2ccccc12	0
COc1ccc(NC(=O)N[C@@H]2C=C[C@@H](CC(=O)NCc3ccccn3)O[C@@H]2CO)cc1	0
CCOC(=O)C(NC(=O)c1ccccc1OCC)(Nc1ncccn1)C(F)(F)F (stereo not drawn)	70.3
COc1ccc(NC(=O)CSC2CC(=O)N(c3ccc4c(c3)OCCO4)C2=O)cc1 (stereo not drawn)	54.8
COc1cccc(-c2csc(N3CCN(C(=S)Nc4ccccc4Cl)CC3)n2)c1	67
